The results in this text go back to ChEMBL document CHEMBL1154465, “Structure-activity relationships in the acronycine and benzo[b]acronycine series: role of the pyran ring” (Eur J Med Chem, 2008).

Assay [1] is described as follows: Cytotoxicity against human KB3-1 cells after 96 hrs by microculture tetrazolium assay. The note with it: KB 3-1, 96 h. It is filed as functional, cell-based. In short, it runs like this:
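KB-3-1 cells grown in DMEM with 10% fetal calf serum, 2 mM L-glutamine, penicillin, streptomycin and 10 mM HEPES (pH 7.4). Exposed to graded drug concentrations (nine serial dilutions, triplicate) for four doubling times (96 h). Viability read by microculture tetrazolium assay; IC50 reported.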

For assay [2], the system named is L1210. As to the kind of experiment: Cytotoxicity against mouse L1210 cells after 48 hrs by microculture tetrazolium assay. The assay is classed as functional, cell-based. The note with it: L1210, 48 h. In short, it runs like this: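 L1210 cells maintained in RPMI 1640 plus 10% fetal calf serum, 2 mM L-glutamine, penicillin, streptomycin and 10 mM HEPES (pH 7.4). Drug exposure at nine serial dilutions in triplicate for four doubling times (48 h). Microculture tetrazolium read-out; results given as IC50.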

By IC50 is commonly meant the concentration at which inhibition is half-maximal. Take `COCc1c(OC)cc(OC)c2c(=O)c3ccccc3n(C)c12`: the half-inhibitory concentration (IC50) in assay [1] is 36.2 µM; in assay [2] it was 51.7 µM.
On to `COc1ccc2c(=O)c3ccccc3n(C)c2c1COC(C)=O`, for which, in assay [2], the midpoint of inhibition, the IC50, lay at 24 µM.
For `COc1cc(OC)c2c(=O)c3ccccc3n(C)c2c1CO`, the figures for the IC50 in assay [1] and in assay [2] were 34.1 µM and 23.9 µM, respectively.
For the molecule `COc1cc(OC)c2c(=O)c3ccccc3n(C)c2c1COC(C)=O`, the half-maximal inhibitory concentration (IC50) amounted to 17.7 µM in assay [1] and 39.9 µM in assay [2].
On to `COc1ccc2c(=O)c3cc4ccccc4cc3n(C)c2c1CO`, for which the IC50 is 22.5 µM in assay [1] and 34.6 µM in assay [2].
In the case of `COc1cc(OC(C)(C)CO)c(CO)c2c1c(=O)c1cc3ccccc3cc1n2C`, the IC50 in assay [1] was 26.2 µM; in assay [2], 1.3 µM.
On to `COc1cc(OC(C)(C)COC(C)=O)c(COC(C)=O)c2c1c(=O)c1cc3ccccc3cc1n2C`, for which the values for the IC50 in assay [1] and in assay [2] were 4.9 µM and 3 µM, respectively.
For the molecule `COc1ccc2c(=O)c3ccccc3n(C)c2c1CO`, the IC50 in assay [2] was 13.9 µM.
Consider `COc1ccc2c(=O)c3cc4ccccc4cc3n(C)c2c1COC(C)=O`, for which the IC50 in assay [1] is 7.9 µM; in assay [2], 18.5 µM.
`COc1cc2c(c3c1c(=O)c1cc4ccccc4cc1n3C)[C@@H](OC(C)=O)[C@@H](OC(C)=O)C(C)(C)O2` (relative stereo) showed an IC50 in assay [1] of 0.095 µM.
